Test results from ChEMBL document CHEMBL1151321, “Bisamides, lignans, triterpenes, and insecticidal Cyclopenta[b]benzofurans from Aglaia species” (J Nat Prod, 1998).

Tests used:
[1] = tested on: Spodoptera littoralis; assay: Insecticidal activity against Spodoptera littoralis larvae assessed as survival rat after 5 days; assay type: functional
Procedure, shortened: (§1)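 Larvae kept 5 days in a moist chamber at 29 °C in darkness, then survival and larval weight compared with a carrier-only control group. Run in triplicate; LC50 (survival) and EC50 (growth) from dose-response curves by probit-log analysis.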

[2] = tested on: Spodoptera littoralis; assay: Insecticidal activity against Spodoptera littoralis larvae assessed as growth inhibition after 5 days; assay type: functional, organism-based; procedure, shortened: as §1
[3] = tested on: Lymantria dispar; assay: Insecticidal activity against Lymantria dispar larvae assessed as mean weight of surviving larvae after 8 days; assay type: functional, organism-based
Procedure, shortened: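 Freshly hatched larvae (n = 10) from a laboratory colony reared on wheat germ-casein diet, fed diet spiked with 1 μg – 100 μg/g fresh wt of compound. Kept 8 days in a moist chamber at 26 °C in darkness. Mean weight of surviving larvae compared with controls. Commercial azadirachtin (>96%) as positive control. Three replicates; LC50/EC50 from dose-response curves by probit-log analysis.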

SMILES | LC50 [1] [µg/g] | EC50 [2] [µg/g] | EC50 [3] [µg/g]
COC(=O)[C@H]1[C@@H](OC(C)=O)[C@@]2(O)c3c(cc4c(c3OC)OCO4)O[C@@]2(c2ccc(OC)cc2)[C@@H]1c1ccccc1 | 12.2 | 1.2 | –
COc1ccc(C2C(=O)Oc3cc4c(c(OC)c32)OCO4)cc1 (stereo unspecified) [AGLALACTONE] | >100 | > 100 | –
C/C=C(\C)C(=O)O[C@H]1C[C@@H](OC(C)=O)[C@@]2(C(=O)OC)CO[C@H]3[C@@H](O)[C@@](C)([C@]45O[C@@]4(C)[C@@H]4C[C@H]5O[C@@H]5OC=C[C@@]54O)[C@H]4[C@]1(CO[C@]4(O)C(=O)OC)[C@@H]32 [AZADIRACHTIN A] | 6.1 | 0.11 | 0.6
CC(=O)N(CCCCNC(=O)/C=C/c1ccccc1)C(=O)CCc1ccccc1 [EDULIMIDE] | >250 | > 250 | –
COc1cc(C[C@H]2CO[C@H](c3ccc(O)c(OC)c3)[C@H]2COC(C)=O)ccc1O [LARICIRESINOL ACETATE] | >250 | > 250 | –
COC(=O)[C@H]1[C@@H](O)[C@@]2(O)c3c(cc4c(c3OC)OCO4)O[C@@]2(c2ccc(OC)cc2)[C@@H]1c1ccccc1 [PANNELLIN] | 2.1 | 0.24 | 1.4
CC(C)(O)C(=O)NC1CCCN1C(=O)/C=C/c1ccccc1 (stereo unspecified) [PIRIFERINOL] | >250 | > 250 | –
